The values that follow come from ChEMBL document CHEMBL5357042, “Discovery of imidazo[1,2-b]pyridazine-containing TAK1 kinase inhibitors with excellent activities against multiple myeloma” (RSC Med Chem, 2024).

Activity calls are given as the source filed them. No cut-off for these calls is given here. Bounds are passed on as bounds.

The target of assay [1] is T1, Mitogen-activated protein kinase kinase kinase 7 (Homo sapiens) (UniProt O43318).
T1 sequence (whole entry): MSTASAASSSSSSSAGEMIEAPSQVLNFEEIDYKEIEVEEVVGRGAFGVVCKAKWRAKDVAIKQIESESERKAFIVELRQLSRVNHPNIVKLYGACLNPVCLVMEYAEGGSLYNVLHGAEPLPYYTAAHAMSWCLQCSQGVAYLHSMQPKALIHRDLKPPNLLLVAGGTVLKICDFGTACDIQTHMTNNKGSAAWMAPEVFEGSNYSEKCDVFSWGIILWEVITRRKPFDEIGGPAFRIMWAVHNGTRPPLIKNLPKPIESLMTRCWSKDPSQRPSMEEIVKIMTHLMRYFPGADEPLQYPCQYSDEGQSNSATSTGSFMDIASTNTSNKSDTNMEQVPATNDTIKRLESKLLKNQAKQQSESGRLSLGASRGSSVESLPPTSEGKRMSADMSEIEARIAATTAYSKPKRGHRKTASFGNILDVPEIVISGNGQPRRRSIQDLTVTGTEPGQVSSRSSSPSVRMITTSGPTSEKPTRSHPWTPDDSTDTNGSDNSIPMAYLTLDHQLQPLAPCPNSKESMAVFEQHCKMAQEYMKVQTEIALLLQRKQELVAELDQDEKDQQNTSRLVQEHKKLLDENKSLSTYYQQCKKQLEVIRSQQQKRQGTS
The assay can be described thus: Inhibition of TAK1 (unknown origin) at 500 nM by ADP-Glo kinase assay. (In general: In ADP-Glo the light output rises with the ADP produced.)

In assay [2] the target is T1, Mitogen-activated protein kinase kinase kinase 7 (Homo sapiens). The assay can be described thus: Inhibition of TAK1 (unknown origin) at 100 nM by ADP-Glo kinase assay.
For assay [3] the target is unchanged. The assay can be described thus: Inhibition of TAK1 (unknown origin) at 20 nM by ADP-Glo kinase assay.
In assay [4] the target is Mitogen-activated protein kinase kinase kinase 7 (Homo sapiens, UniProt O43318). Kind of assay: Inhibition of human TAK1 using casein as substrate in presence of [gamma-33P]-ATP by radiometric hotspot kinase assay.
The next assay deals with MPC-11. Kind of assay: Cytotoxicity against mouse MPC-11 cells assessed as reduction in cell viability incubated for 72 hrs by CellTiter-Blue assay. It counts as functional. Summed up:
(§1)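 H929 (RPMI, 10% heat-inactivated FBS) or MPC-11 (DMEM, 10% FBS) cells, under 10 passages, 37 °C, 5% CO₂; 4–5 × 10³ cells/well seeded, 24 h, then compound at various concentrations for 72 h. CellTiter-Blue added for 3 h, fluorescence ex/em 560/590 nm. Normalized to DMSO-treated cells; triplicate, mean and standard deviation.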
On the technique in general: Resazurin is reduced to fluorescent resorufin, in cell work by metabolically active cells.

The next assay has as its system NCI-H929. Kind of assay: Cytotoxicity against human NCI-H929 cells assessed as reduction in cell viability incubated for 72 hrs by CellTiter-Blue assay. It counts as functional. Summed up:
as §1

The target in assay [5] is Mitogen-activated protein kinase kinase kinase 7 (Mus musculus) (UniProt Q62073). The assay can be described thus: Inhibition of TAK1 in mouse MPC-11 cells assessed as reduction in TAK1 phosphorylation at Ser412 residue at 0.1 to 0.5 uM incubated for 48 hrs by Western blot analysis. The following applies: dose 0.1-0.5 µM. The class given is cell-based. Summed up: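 MPC-11 cells (0.5–1 × 10⁶/well) seeded, treated after 24 h for 48 h; DMSO control. BCA protein quantitation, 10% SDS-PAGE, PVDF; pTAK1, TAK1, β-actin antibodies overnight 4 °C, HRP secondaries 2 h 24 °C, chemiluminescence. Bands quantified relative to actin; duplicates, mean and standard deviation.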
Chain of Mitogen-activated protein kinase kinase kinase 7 (Mus musculus) (Q62073 whole entry): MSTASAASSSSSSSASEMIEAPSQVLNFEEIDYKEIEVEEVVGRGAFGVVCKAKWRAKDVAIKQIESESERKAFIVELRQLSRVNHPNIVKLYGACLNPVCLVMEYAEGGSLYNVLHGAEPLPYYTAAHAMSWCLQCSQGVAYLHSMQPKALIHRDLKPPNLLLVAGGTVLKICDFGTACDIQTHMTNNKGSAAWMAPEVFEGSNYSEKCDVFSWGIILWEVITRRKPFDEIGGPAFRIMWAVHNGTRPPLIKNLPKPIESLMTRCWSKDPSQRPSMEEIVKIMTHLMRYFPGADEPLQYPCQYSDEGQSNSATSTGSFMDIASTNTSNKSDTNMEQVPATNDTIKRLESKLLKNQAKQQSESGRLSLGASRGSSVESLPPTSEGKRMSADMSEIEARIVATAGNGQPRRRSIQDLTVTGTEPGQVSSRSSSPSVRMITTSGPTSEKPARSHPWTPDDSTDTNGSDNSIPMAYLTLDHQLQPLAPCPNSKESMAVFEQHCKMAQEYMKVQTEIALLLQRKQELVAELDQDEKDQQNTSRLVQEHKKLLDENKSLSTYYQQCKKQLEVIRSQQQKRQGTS
On the technique in general: Immunoblotting shows a protein as a band on a membrane.

The target of assay [6] is Mast/stem cell growth factor receptor Kit (Homo sapiens) (UniProt P10721). Kind of assay: Inhibition of human wild type partial length c-Kit (545 to 952 residues) expressed in mammalian expression system at 50 to 500 nM by KinomeScan analysis. The following applies: dose 50-500 nM.
Assay [7] deals with Tyrosine-protein kinase ZAP-70 (Homo sapiens) (UniProt P43403). The assay can be described thus: Inhibition of human wild type partial length ZAP70 (20 to 299 residues) expressed in mammalian expression system at 50 to 500 nM by KinomeScan analysis. The following applies: dose 50-500 nM.
Chain of Tyrosine-protein kinase ZAP-70 (Homo sapiens) (P43403 whole entry, the tested form may be a part): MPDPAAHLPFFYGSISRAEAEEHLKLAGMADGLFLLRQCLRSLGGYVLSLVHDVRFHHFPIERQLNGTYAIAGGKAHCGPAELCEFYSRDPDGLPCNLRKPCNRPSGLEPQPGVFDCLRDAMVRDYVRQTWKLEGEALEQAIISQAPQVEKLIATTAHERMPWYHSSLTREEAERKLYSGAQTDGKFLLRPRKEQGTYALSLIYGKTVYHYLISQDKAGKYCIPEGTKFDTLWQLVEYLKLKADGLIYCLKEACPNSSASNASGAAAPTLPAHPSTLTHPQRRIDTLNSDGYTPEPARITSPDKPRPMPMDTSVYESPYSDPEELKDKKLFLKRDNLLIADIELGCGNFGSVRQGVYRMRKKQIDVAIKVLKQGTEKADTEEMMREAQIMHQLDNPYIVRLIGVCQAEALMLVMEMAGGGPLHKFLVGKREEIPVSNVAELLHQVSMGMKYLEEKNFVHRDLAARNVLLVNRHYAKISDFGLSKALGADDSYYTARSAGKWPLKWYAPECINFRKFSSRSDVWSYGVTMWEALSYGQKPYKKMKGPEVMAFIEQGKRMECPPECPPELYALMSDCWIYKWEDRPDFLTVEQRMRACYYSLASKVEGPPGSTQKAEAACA
Assay [8] concerns the target Tyrosine-protein kinase JAK2 (Homo sapiens) (UniProt O60674). Kind of assay: Inhibition of human wild type partial length JAK2 (829 to 1132 residues) expressed in mammalian expression system at 50 to 500 nM by KinomeScan analysis. The following applies: dose 50-500 nM.
Assay [9] deals with Proto-oncogene tyrosine-protein kinase receptor Ret (Homo sapiens) (UniProt P07949). The assay can be described thus: Inhibition of human RET at 50 to 500 nM by KinomeScan analysis. The following applies: dose 50-500 nM.
The target in assay [10] is Vascular endothelial growth factor receptor 2 (Homo sapiens) (UniProt P35968). The assay can be described thus: Inhibition of human wild type partial length VEGFR2 (787 to 1253 residues) expressed in mammalian expression system at 50 to 500 nM by KinomeScan analysis. The following applies: dose 50-500 nM.
Chain of Vascular endothelial growth factor receptor 2 (Homo sapiens) (P35968 whole entry, the tested form may be a part): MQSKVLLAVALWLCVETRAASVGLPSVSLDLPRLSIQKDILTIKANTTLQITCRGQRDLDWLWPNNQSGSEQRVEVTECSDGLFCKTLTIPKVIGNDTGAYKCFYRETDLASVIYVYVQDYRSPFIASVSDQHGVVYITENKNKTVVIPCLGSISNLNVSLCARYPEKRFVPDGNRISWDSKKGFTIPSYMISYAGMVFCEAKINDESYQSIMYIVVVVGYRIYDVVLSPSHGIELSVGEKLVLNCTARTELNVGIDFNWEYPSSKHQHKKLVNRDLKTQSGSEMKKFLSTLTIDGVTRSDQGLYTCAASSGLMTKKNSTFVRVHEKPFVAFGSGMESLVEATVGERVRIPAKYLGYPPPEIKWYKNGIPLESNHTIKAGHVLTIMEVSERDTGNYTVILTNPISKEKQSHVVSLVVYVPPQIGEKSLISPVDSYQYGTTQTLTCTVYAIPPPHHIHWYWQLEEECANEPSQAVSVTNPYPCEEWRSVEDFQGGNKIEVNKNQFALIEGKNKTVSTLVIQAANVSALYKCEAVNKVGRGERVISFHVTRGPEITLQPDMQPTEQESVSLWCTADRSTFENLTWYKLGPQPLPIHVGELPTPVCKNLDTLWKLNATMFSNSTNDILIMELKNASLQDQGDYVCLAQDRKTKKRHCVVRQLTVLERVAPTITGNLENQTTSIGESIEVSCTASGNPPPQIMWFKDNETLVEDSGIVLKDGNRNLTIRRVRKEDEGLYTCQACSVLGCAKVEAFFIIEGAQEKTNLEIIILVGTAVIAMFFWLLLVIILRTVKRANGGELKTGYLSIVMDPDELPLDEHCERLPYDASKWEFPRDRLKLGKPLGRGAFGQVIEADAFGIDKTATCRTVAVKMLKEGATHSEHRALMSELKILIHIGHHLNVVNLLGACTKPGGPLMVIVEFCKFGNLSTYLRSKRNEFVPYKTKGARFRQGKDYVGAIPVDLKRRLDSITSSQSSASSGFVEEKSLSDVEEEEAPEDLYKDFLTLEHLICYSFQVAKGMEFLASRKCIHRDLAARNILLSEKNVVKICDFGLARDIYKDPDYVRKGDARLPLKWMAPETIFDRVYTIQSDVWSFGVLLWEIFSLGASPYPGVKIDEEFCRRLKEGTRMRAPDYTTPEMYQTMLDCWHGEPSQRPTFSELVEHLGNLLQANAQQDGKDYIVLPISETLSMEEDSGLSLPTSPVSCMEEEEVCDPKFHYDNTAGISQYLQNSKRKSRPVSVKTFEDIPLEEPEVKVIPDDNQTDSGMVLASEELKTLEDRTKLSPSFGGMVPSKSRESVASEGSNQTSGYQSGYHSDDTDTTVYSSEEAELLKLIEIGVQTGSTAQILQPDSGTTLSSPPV
Assay [11] deals with Platelet-derived growth factor receptor alpha (Homo sapiens) (UniProt P16234). Kind of assay: Inhibition of human wild type partial length PDGFRA (575 to 1002 residues) expressed in mammalian expression system at 50 to 500 nM by KinomeScan analysis. The following applies: dose 50-500 nM.
The target of assay [12] is Platelet-derived growth factor receptor beta (Homo sapiens) (UniProt P09619). The assay can be described thus: Inhibition of human wild type partial length PDGFRB (582 to 1009 residues) expressed in bacterial expression system at 50 to 500 nM by KinomeScan analysis. The following applies: dose 50-500 nM.
Assay [13] concerns the target Fibroblast growth factor receptor 2 (Homo sapiens) (UniProt P21802). The assay can be described thus: Inhibition of human wild type partial length FGFR2 (457 to 769 residues) expressed in bacterial expression system at 50 to 500 nM by KinomeScan analysis. The following applies: dose 50-500 nM.
The target in assay [14] is Fibroblast growth factor receptor 3 (Homo sapiens) (UniProt P22607). Kind of assay: Inhibition of human wild type partial length FGFR3 (442 to 771 residues) expressed in bacterial expression system at 50 to 500 nM by KinomeScan analysis. The following applies: dose 50-500 nM.
Assay [15] concerns the target Epidermal growth factor receptor (Homo sapiens) (UniProt P00533). Kind of assay: Inhibition of human wild type partial length EGFR (669 to 1011 residues) expressed in bacterial expression system at 50 to 500 nM by KinomeScan analysis. The following applies: dose 50-500 nM.
The target of assay [16] is Serine/threonine-protein kinase B-raf (Homo sapiens) (UniProt P15056). Kind of assay: Inhibition of human wild type partial length BRAF (429 to 741 residues) expressed in mammalian expression system at 50 to 500 nM by KinomeScan analysis. The following applies: dose 50-500 nM.
Chain of Serine/threonine-protein kinase B-raf (Homo sapiens) (P15056 whole entry, the tested form may be a part): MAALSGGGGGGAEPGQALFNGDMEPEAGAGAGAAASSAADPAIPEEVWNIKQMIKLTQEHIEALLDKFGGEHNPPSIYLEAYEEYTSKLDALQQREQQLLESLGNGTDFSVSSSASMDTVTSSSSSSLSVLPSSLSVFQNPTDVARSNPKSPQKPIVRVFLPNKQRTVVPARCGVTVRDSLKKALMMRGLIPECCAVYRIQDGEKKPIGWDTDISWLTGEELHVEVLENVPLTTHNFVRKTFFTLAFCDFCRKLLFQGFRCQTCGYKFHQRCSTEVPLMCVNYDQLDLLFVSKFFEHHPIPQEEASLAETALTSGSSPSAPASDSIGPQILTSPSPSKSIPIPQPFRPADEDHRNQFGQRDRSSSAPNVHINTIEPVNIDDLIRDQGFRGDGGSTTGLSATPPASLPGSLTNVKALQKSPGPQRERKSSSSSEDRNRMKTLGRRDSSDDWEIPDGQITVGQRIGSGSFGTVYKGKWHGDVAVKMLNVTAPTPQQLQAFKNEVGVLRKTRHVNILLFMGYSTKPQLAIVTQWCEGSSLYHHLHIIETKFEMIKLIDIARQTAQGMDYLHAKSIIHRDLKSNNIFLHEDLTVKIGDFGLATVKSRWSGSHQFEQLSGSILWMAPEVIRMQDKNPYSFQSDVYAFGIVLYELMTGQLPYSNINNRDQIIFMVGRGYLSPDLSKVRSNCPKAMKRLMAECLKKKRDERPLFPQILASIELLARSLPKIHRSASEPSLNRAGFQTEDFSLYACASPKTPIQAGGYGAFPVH
Assay [17] deals with RAC-alpha serine/threonine-protein kinase (Homo sapiens) (UniProt P31749). The assay can be described thus: Inhibition of human wild type partial length AKT1 expressed in bacterial expression system at 50 to 500 nM by KinomeScan analysis. The following applies: dose 50-500 nM.
The target in assay [18] is RAC-beta serine/threonine-protein kinase (Homo sapiens) (UniProt P31751). The assay can be described thus: Inhibition of human wild type partial length AKT2 expressed in bacterial expression system at 50 to 500 nM by KinomeScan analysis. The following applies: dose 50-500 nM.
Chain of RAC-beta serine/threonine-protein kinase (Homo sapiens) (P31751 whole entry, the tested form may be a part): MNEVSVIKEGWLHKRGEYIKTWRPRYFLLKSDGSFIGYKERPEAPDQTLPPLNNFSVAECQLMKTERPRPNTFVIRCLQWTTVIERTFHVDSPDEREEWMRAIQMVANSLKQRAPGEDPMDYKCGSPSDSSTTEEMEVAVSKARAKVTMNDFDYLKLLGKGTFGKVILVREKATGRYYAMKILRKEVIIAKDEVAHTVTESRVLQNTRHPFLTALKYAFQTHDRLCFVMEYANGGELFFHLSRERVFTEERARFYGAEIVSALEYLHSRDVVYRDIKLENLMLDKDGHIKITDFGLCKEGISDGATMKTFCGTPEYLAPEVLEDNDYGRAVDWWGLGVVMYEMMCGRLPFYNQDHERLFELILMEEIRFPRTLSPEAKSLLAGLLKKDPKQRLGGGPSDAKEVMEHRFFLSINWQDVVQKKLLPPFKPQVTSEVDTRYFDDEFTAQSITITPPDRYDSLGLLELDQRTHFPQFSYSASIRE
The target in assay [19] is Aurora kinase A (Homo sapiens) (UniProt O14965). The assay can be described thus: Inhibition of human wild type partial length Aurora A (122 to 401 residues) expressed in mammalian expression system at 50 to 500 nM by KinomeScan analysis. The following applies: dose 50-500 nM.
Chain of Aurora kinase A (Homo sapiens) (O14965 whole entry, the tested form may be a part): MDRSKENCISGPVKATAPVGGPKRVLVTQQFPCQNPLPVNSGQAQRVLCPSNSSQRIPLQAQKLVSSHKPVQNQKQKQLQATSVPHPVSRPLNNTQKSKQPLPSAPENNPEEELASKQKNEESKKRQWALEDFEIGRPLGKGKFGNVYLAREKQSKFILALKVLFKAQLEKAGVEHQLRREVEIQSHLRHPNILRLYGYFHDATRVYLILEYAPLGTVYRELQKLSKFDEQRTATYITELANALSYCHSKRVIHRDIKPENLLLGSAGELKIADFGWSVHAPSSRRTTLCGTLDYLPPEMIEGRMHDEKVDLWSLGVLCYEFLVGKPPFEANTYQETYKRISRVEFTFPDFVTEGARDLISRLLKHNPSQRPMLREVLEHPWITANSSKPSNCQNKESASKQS
In assay [20] the target is Aurora kinase B (Homo sapiens) (UniProt Q96GD4). Kind of assay: Inhibition of human wild type partial length Aurora B (25 to 303 residues) expressed in mammalian expression system at 50 to 500 nM by KinomeScan analysis. The following applies: dose 50-500 nM.
Assay [21] deals with cAMP-dependent protein kinase catalytic subunit alpha (Homo sapiens) (UniProt P17612). Kind of assay: Inhibition of human wild type partial length PKAC-alpha (10 to 351 residues) expressed in bacterial expression system at 50 to 500 nM by KinomeScan analysis. The following applies: dose 50-500 nM.

Chain of Fibroblast growth factor receptor 2 (Homo sapiens) (P21802 22-821 limits assumed): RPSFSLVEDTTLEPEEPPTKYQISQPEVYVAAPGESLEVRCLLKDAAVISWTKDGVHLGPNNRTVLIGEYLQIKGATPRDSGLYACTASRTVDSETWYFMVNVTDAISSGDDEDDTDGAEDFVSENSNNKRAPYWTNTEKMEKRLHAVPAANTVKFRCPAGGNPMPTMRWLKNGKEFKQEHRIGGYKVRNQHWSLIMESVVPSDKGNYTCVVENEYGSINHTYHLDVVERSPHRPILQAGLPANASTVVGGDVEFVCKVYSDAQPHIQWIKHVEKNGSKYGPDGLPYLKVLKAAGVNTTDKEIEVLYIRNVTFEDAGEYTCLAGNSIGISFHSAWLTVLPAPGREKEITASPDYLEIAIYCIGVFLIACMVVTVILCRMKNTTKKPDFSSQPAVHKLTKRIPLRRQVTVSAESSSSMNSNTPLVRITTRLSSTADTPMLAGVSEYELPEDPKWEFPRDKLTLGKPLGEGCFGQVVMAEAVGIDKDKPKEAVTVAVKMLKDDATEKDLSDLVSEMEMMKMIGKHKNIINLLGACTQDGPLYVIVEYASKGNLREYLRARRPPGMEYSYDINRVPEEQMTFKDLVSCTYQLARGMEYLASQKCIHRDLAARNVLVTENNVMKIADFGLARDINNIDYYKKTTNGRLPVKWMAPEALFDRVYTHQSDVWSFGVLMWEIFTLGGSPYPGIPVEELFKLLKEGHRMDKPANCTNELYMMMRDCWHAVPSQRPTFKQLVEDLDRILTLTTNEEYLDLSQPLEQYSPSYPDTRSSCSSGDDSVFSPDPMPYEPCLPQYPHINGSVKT

Regarding `C[C@@H]1CN(c2ccc3ncc(-c4ccc5[nH]nc(C6CC6)c5c4)n3n2)C[C@H](C)O1`, the results for the inhibition in [1], in assay [2] and in [3] were 100%, greater than 50% and greater than 50%, respectively. In addition, the IC50 in [4] was 55 nM. For the same compound, the figures for the GI50 with MPC-11 and in the assay on NCI-H929 were 41 nM and 43 nM, respectively. Besides, the inhibition entry in assay [5], in [6], in [7], in assay [8], in assay [9] and in [10] was “Active” throughout. Further, the inhibition entry in assay [11], in assay [12], in assay [13], in assay [14], in assay [15] and in assay [16] was “Active” throughout. Also, the inhibition entry in assay [17], in [18], in assay [19], in [20] and in [21] was “Active” each time.

As a reminder, the inhibition is the drop in the measured response relative to a control, in per cent. For orientation: IC50 means the concentration that gives 50% inhibition. In general, GI50 refers to the concentration giving 50% growth inhibition.
